These results are taken from ChEMBL document CHEMBL1133940, “A novel class of inhibitors for steroid 5alpha-reductase: synthesis and evaluation of umbelliferone derivatives” (Bioorg Med Chem Lett, 2001).

Values joined by “and” are separate entries in the source; they are usually repeats but may differ in a detail not shown here. Equal values may be shown once.

This test addresses T1, 3-oxo-5-alpha-steroid 4-dehydrogenase 1 (Homo sapiens, UniProt P18405).
T1 sequence (P18405 whole entry): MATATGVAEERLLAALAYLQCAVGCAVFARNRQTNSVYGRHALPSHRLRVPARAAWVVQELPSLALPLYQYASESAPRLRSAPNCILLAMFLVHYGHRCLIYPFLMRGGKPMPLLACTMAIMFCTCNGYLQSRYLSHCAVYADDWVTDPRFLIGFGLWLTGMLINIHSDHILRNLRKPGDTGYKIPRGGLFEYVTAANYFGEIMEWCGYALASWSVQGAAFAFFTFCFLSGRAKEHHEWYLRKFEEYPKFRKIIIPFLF
Description: Inhibitory activity against 5-alpha-reductase type 1 in cell culture system using LNCaP cells (androgen-sensitive human prostatic cancer cell line). In kind it is cell-based. The method in brief:
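LNCaP cells (express 5aR-1 only) seeded at 2×10⁵ cells/mL/well, grown 24 h in medium with 5% hormone-free FBS. Then exposed to [³H]-testosterone plus test sample (final 0.5% DMSO) for 18 h. Medium extracted with ethyl acetate, [³H]-T and [³H]-DHT separated by TLC. Conversion = DHT radioactivity/(T+DHT). IC50 ([…]) relative to 0.5% DMSO control.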
By IC50 is commonly meant the concentration needed to halve the response being measured. Low readings indicate greater potency, high ones weaker potency. On to `C=CCc1c(OC(C)=O)ccc2ccc(=O)oc12`, for which the half-inhibitory concentration (IC50) was 0.819 µM and 0.82 µM.
In the case of `C#CCOc1ccc2ccc(=O)oc2c1` it was over 99.9 µM.
In the case of `C=CCc1c(O)ccc2ccc(=O)oc12` it was 0.989 µM and 0.99 µM; in that of `CC(C)(C)NC(=O)[C@H]1CC[C@H]2[C@@H]3CC[C@H]4NC(=O)C=C[C@]4(C)[C@H]3CC[C@]12C` [FINASTERIDE], 53.1 µM and 53 µM.
In the case of `C=CCc1cc2ccc(=O)oc2cc1O` it was 8.41 µM and 8.4 µM.
The compound `C=CCc1c(OC(=O)c2ccccc2)ccc2ccc(=O)oc12` showed a 50% inhibitory concentration (IC50) of 0.49 µM.
`C=CCc1c(OCCO)ccc2ccc(=O)oc12` returned a half-inhibitory concentration (IC50) of over 81.2 µM.
`C=CCc1c(OC)ccc2ccc(=O)oc12` displayed an IC50 of over 18.5 µM.
In the case of `C=CCc1c(OC(=O)Nc2ccccc2)ccc2ccc(=O)oc12` it was 0.622 µM and 0.62 µM.
As for `C#CC(C)(C)Oc1ccc2ccc(=O)oc2c1`, the figure is over 87.6 µM; as for `C=CCOc1ccc2ccc(=O)oc2c1` [7-ALLYLOXYCOUMARIN], over 98.9 µM; as for `C=CCc1c(OCC(C)=O)ccc2ccc(=O)oc12`, over 77.4 µM.
In the case of `C=CC(C)(C)Oc1ccc2ccc(=O)oc2c1` it was 1.3 µM.
Compound `C=CCc1c(OCc2ccccc2)ccc2ccc(=O)oc12` displayed an IC50 of over 13.7 µM.
As for `O=c1ccc2ccc(O)cc2o1` [UMBELLIFERONE], the figure is over 123 µM; as for `C=CCc1c(OC(C)(C)C=C)ccc2ccc(=O)oc12`, 50.3 µM.
As for `C#CC(C)(C)Oc1ccc2ccc(=O)oc2c1CC=C`, the figure is over 14.9 µM.
